Experimental data as given in ChEMBL document CHEMBL4382225, “Dimeric cinnamoylamide analogues for regulation of tyrosinase activity in melanoma cells: A role of diamide-link chain length” (Bioorg Med Chem, 2018).
The source made the active and inactive calls. The calls are words filed in the database; no cut-off is given here.

How the values were obtained:
Tyrosinase [1] = target: T1, Tyrosinase (Mus musculus, UniProt P11344); assay: Inhibition of tyrosinase in mouse B16-F1 cells; type: cell-based
T1 sequence (P11344 whole entry): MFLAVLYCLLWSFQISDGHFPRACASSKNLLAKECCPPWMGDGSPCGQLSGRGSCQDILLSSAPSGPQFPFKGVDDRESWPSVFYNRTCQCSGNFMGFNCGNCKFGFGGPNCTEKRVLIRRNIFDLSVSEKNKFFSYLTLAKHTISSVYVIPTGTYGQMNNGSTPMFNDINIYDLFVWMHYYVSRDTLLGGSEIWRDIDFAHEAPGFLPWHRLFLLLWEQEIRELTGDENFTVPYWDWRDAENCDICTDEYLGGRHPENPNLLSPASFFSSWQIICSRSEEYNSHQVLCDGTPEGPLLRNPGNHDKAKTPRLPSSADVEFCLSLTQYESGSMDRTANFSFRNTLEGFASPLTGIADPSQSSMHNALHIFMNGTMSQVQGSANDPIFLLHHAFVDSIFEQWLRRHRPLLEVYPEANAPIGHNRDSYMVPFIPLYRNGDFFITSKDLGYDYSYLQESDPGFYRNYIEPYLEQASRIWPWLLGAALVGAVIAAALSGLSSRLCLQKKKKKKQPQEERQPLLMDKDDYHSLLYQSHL
Summary of the method: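 Lysate of B16F1 cells in RIPA buffer, spun 13,000 rpm for 30 min at 4 °C, supernatant protein quantified by BCA. IC₅₀; mean (SD) of three independent experiments.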

B16-F1 [2] = assay: Cytotoxicity against mouse B16-F1 cells at 100 to 200 uM after 72 hrs by MTT assay; type: cell-based; settings: b16-f1, 72 h
Summary of the method: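 B16F1 cells grown in DMEM with 10% FBS and 1% penicillin/streptomycin at 37 °C, 5% CO₂. Seeded 1 × 10⁴ cells/well, treated at 100, 150 and 200 μM for 72 h. Medium removed, MTT added for 1 h, formazan dissolved in DMSO, absorbance at 570 nm. Mean SD of three independent experiments vs untreated cells.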

B16-F1 [3] = assay: Antimelanogenic activity in mouse B16-F1 cells assessed as reduction in alpha-MSH-stimulated melanin production preincubated for 72 hrs followed by alpha-MSH-stimulation and measured after 2 hrs; type: functional, cell-based
Summary of the method: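 B16F1 cells seeded at 1 × 10⁵ cells/well, exposed to compound at indicated concentrations (up to 150 μM) together with 200 nM α-MSH for 72 h. Cells washed twice in PBS, dissolved in 1 N NaOH with 10% DMSO at 80 °C for 2 h, lysate absorbance read at 405 nm. IC₅₀ for melanin production; mean (SD) of three independent experiments.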

[4] = Metal chelating activity of the compound assessed as Cu2+-compound complex formation at 50 uM after 10 mins by UV-Vis spectrophotometric analysis
Summary of the method: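 Copper chelation by UV–vis spectra (220–400 nm). 50 μL of 50 μM compound in ethanol mixed with 0.95 mL aqueous 10 μM CuSO₄, or water as control, incubated at 25 °C for 10 min before spectra recorded.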

[5] = Drug uptake in mouse B16-F1 cells; type: ADME, cell-based
[6] = Antioxidant activity assessed as DPPH free radical scavenging activity after 10 mins; type: functional
Tyrosinase [7] = target: T2, Tyrosinase (Agaricus bisporus, UniProt O42713); assay: Inhibition of mushroom tyrosinase
T2 sequence (O42713 whole entry): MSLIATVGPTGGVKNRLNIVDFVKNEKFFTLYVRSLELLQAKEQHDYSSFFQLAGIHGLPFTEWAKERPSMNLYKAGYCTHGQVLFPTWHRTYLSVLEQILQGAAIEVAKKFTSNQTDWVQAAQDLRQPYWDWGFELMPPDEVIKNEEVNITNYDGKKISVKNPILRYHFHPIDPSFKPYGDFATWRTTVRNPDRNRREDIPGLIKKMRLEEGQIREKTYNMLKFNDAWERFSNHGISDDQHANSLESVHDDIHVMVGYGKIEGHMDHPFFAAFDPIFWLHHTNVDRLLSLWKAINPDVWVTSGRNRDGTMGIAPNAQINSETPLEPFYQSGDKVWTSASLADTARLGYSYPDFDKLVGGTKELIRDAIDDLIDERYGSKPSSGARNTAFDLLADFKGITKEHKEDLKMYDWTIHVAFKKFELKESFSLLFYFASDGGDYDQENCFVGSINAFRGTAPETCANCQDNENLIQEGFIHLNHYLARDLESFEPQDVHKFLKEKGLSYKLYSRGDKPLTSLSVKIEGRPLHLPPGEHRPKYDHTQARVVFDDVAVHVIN

Compound	IC50 (Tyrosinase [1])	Activity (B16-F1 [2])	IC50 (B16-F1 [3])	Activity [4]	Drug uptake [5]	EC50 [6]	IC50 (Tyrosinase [7])
COc1cc(/C=C/C(=O)NCCCNC(=O)/C=C/c2ccc(O)c(OC)c2)ccc1O	65.2 µM	Non-Toxic	123 µM	Active	Active	150 µM	98.3 µM
COc1ccc(/C=C/C(=O)NCCCNC(=O)/C=C/c2ccc(OC)c(O)c2)cc1O	46.7 µM	Non-Toxic	111 µM	Active	Active	2310 µM	55.3 µM
O=C(/C=C/c1cccc(O)c1)NCCNC(=O)/C=C/c1cccc(O)c1	> 150 µM	Non-Toxic	> 150 µM			> 5000 µM	95.3 µM
O=C(/C=C/c1cccc(O)c1)NCCCCNC(=O)/C=C/c1cccc(O)c1	> 150 µM	Non-Toxic	> 150 µM		Active	> 5000 µM	> 150 µM
O=C(/C=C/c1cccc(O)c1)NCCCNC(=O)/C=C/c1cccc(O)c1	40.2 µM	Non-Toxic	95.3 µM	Active		> 5000 µM	55.2 µM
OC[C@H]1O[C@@H](Oc2ccc(O)cc2)[C@H](O)[C@@H](O)[C@@H]1O [ARBUTIN]			148 µM			1700 µM	
O=C(/C=C/c1ccc(O)cc1)NCCNC(=O)/C=C/c1ccc(O)cc1	> 150 µM	Non-Toxic	> 150 µM			> 5000 µM	4.6 µM
COc1ccc(/C=C/C(=O)NCCNC(=O)/C=C/c2ccc(OC)c(O)c2)cc1O	> 150 µM	Non-Toxic	> 150 µM			2210 µM	84.2 µM
COc1cc(/C=C/C(=O)NCCCCNC(=O)/C=C/c2ccc(O)c(OC)c2)ccc1O [TERRESTRIBISAMIDE]	88.4 µM	Non-Toxic	> 150 µM	Active		830 µM	108 µM
COc1ccc(/C=C/C(=O)NCCCCNC(=O)/C=C/c2ccc(OC)c(O)c2)cc1O	> 150 µM	Non-Toxic	> 150 µM			4200 µM	80.2 µM
O=C1O[C@H]([C@@H](O)CO)C(O)=C1O [ASCORBIC ACID]						180 µM	
O=C(/C=C/c1ccc(O)cc1)NCCCNC(=O)/C=C/c1ccc(O)cc1	4.6 µM	Non-Toxic	45.6 µM	Active		> 5000 µM	3.4 µM
O=C(/C=C/c1ccc(O)cc1)NCCCCNC(=O)/C=C/c1ccc(O)cc1	> 150 µM	Non-Toxic	> 150 µM		Active	> 5000 µM	6.5 µM
COc1cc(/C=C/C(=O)NCCNC(=O)/C=C/c2ccc(O)c(OC)c2)ccc1O	> 150 µM	Non-Toxic	> 150 µM			90 µM	> 150 µM
